Here are results for 16 compounds from ChEMBL document CHEMBL1772968, “Comparing micellar, hemolytic, and antibacterial properties of di- and tricarboxyl dendritic amphiphiles” (Bioorg Med Chem, 2011).

One may read the EC10 as the concentration needed for an effect of 10%. In general, MIC refers to the smallest concentration in the dilution series that meets the test's criterion for growth inhibition.

Structures are written as SMILES. In brackets after ≈: the same amount, converted by molar mass. A value given as a limit tells only on which side of the number the result lay.

Data set [1] can be described thus: Cytotoxicity in sheep RBC assessed as hemolysis after 15 mins by microplate reader. Format: cell-based, Ovis aries. To be noted: erythrocyte, 0.25 h. In outline:
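Washed defibrinated sheep red cells (1.1 × 10^7 cells/mL) in PBS pH 7.4, or in full-strength BHIB, were mixed 1:1 with compound diluted from 5% triethanolamine stock. Incubation was 15 min at 37 °C, then cells were pelleted at 5000g for 20 min. Supernatant A540 was read against 0.1% Triton X-100 (complete lysis). EC10 was the lowest concentration giving 10% lysis, in duplicate.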

Data set [2] has as its system Staphylococcus aureus. Description: Antibacterial activity against Staphylococcus aureus ATCC 6358 by broth microdilution method. The class given is functional. In a few lines:
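Log-phase cultures diluted and tested by broth microdilution in 0.1-strength brain heart infusion broth at about 10^5 CFU/mL inoculum. Amphiphile stocks were 12,500 µg/mL in 5% w/v aqueous triethanolamine. MIC was taken as MIC99 and run in duplicate.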

Data set [3] concerns Staphylococcus aureus. Description: Antibacterial activity against methicillin-resistant Staphylococcus aureus 523000 by broth microdilution method. The class given is functional. In a few lines:
(§1)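 MIC (defined as MIC99) determined by broth microdilution in 0.1-strength brain heart infusion broth. Cultures were diluted in growth medium to an inoculum of about 10^5 CFU/mL. Stocks of the amphiphiles were made in aqueous triethanolamine (5% w/v). Vancomycin stock was 500 mg/L in sterile water. Measurements were done in duplicate. Lines 1-6 are recent patient MRSA isolates.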

Data set [4] has as its system Staphylococcus aureus. Description: Antibacterial activity against methicillin-resistant Staphylococcus aureus 36361 by broth microdilution method. The class given is functional. In outline:
as §1

In data set [5] the test system is Staphylococcus aureus. Description: Antibacterial activity against methicillin-resistant Staphylococcus aureus 34864 by broth microdilution method. The class given is functional. In a few lines:
as §1
A general note: In broth dilution the organism is exposed to a series of concentrations in liquid medium.

Data set [6] relates to Staphylococcus aureus. Description: Antibacterial activity against methicillin-resistant Staphylococcus aureus ATCC 43330 by broth microdilution method. Format: functional. In a few lines: as §1
Data set [7] relates to Staphylococcus aureus. Description: Antibacterial activity against methicillin-resistant Staphylococcus aureus 53016 by broth microdilution method. Format: functional. In a few lines:
as §1

The test system of data set [8] is Staphylococcus aureus. Description: Antibacterial activity against methicillin-resistant Staphylococcus aureus 34380 by broth microdilution method. The class given is functional. In a few lines:
as §1

The test system of data set [9] is Staphylococcus aureus. Description: Antibacterial activity against methicillin-resistant Staphylococcus aureus 522870 by broth microdilution method. Format: functional. In outline:
as §1

Data set [10] can be described thus: Critical micelle concentration of the compound in full-strength brain heart infusion broth by dye-covered glass-bead release. To be noted: pH 7.4.
The subject of data set [11] is Staphylococcus aureus. Description: Antibacterial activity against methicillin-resistant Staphylococcus aureus by broth microdilution method. Format: functional.
Data set [12] relates to Staphylococcus aureus. Description: Antibacterial activity against Staphylococcus aureus by broth microdilution method. The class given is functional.

Turning to `CCCCCCCCCCCCCCCCCCCCC(=O)NC(CCC(=O)O)(CCC(=O)O)CCC(=O)O`, the EC10 in [1] is 31 µg/mL. The MIC in data set [2] came out at 54 µg/mL (≈ 97.2 µM); in data set [3] it was 28 µg/mL (≈ 50.4 µM); in [4], 57 µg/mL (≈ 103 µM); in data set [5] it was 23 µg/mL (≈ 41.4 µM); in data set [6], 45 µg/mL (≈ 81 µM); in data set [7], 28 µg/mL (≈ 50.4 µM). Further, the MIC was 28 µg/mL (≈ 50.4 µM) in [8] and 57 µg/mL (≈ 103 µM) in data set [9]. Further, the CMC in [10] was determined as 18 µg/mL.
With `CCCCCCCCCCCCCCCCCCCCCCC(=O)NC(CCC(=O)O)(CCC(=O)O)CCC(=O)O`, in [1], the EC10 worked out at 31 µg/mL. Moreover, the MIC in [2] was 54 µg/mL (≈ 92.5 µM); in [3], 14 µg/mL (≈ 24 µM); in data set [4], 14 µg/mL (≈ 24 µM); in [5] it was 7 µg/mL (≈ 12 µM); in data set [6] it was 4.5 µg/mL (≈ 7.71 µM); in data set [7], 7 µg/mL (≈ 12 µM). Further, the MIC stood at 7 µg/mL (≈ 12 µM) in data set [8] and 14 µg/mL (≈ 24 µM) in data set [9]. The compound further registered a CMC in data set [10] of 18 µg/mL.
Consider `CCCCCCCCCCCCCCCCCCCCCOC(=O)NC(CCC(=O)O)(CCC(=O)O)CCC(=O)O`, for which, in data set [1], the EC10 is 31 µg/mL. Further, the MIC in [2] is 27 µg/mL (≈ 46.1 µM); in data set [3], 7 µg/mL (≈ 11.9 µM); in data set [4], 14 µg/mL (≈ 23.9 µM); in [5], 7 µg/mL (≈ 11.9 µM); in data set [6], 4.5 µg/mL (≈ 7.68 µM); in data set [7], 7 µg/mL (≈ 11.9 µM). Besides, the MIC is 5.3 µg/mL (≈ 9.05 µM) in [8] and 7 µg/mL (≈ 11.9 µM) in [9]. The compound also showed a CMC in data set [10] of 18 µg/mL.
`CCCCCCCCCCCCCCCCCCCCCCCOC(=O)NC(CCC(=O)O)(CCC(=O)O)CCC(=O)O`: the EC10 in [1] is 63 µg/mL. Also, the MIC in data set [2] is 23 µg/mL (≈ 37.5 µM); in [3], 7 µg/mL (≈ 11.4 µM); in data set [4] it was 14 µg/mL (≈ 22.8 µM); in data set [5], 3.6 µg/mL (≈ 5.86 µM); in data set [6], 4.5 µg/mL (≈ 7.33 µM); in data set [7], 3.6 µg/mL (≈ 5.86 µM). Also, the MIC in data set [8] came out at 5.3 µg/mL (≈ 8.63 µM); in data set [9] it was 11 µg/mL (≈ 17.9 µM). The compound also displayed a CMC in [10] of 18 µg/mL.
As to `CCCCCCCCCCCCCCCCCCCCCNC(=O)NC(CCC(=O)O)(CCC(=O)O)CCC(=O)O`, the EC10 in data set [1] stood at 31 µg/mL. Further, the minimum inhibitory concentration (MIC) in data set [2] is 54 µg/mL (≈ 92.3 µM); in data set [3] it was 7 µg/mL (≈ 12 µM); in [4] it was 28 µg/mL (≈ 47.9 µM); in data set [5], 11 µg/mL (≈ 18.8 µM); in data set [6], 4.5 µg/mL (≈ 7.69 µM); in data set [7], 11 µg/mL (≈ 18.8 µM). The MIC in data set [8] was found to be 7 µg/mL (≈ 12 µM); in [9], 14 µg/mL (≈ 23.9 µM). In data set [10], this compound registered a CMC of 9 µg/mL.
Regarding `CCCCCCCCCCCCCCCCCCCCCCCNC(=O)NC(CCC(=O)O)(CCC(=O)O)CCC(=O)O`, in [1], the EC10 was found to be 31 µg/mL. Moreover, the MIC in [2] is 54 µg/mL (≈ 88.1 µM); in [3], 14 µg/mL (≈ 22.8 µM); in data set [4] it was 43 µg/mL (≈ 70.2 µM); in data set [5], 11 µg/mL (≈ 17.9 µM); in data set [6], 6.8 µg/mL (≈ 11.1 µM); in data set [7], 7 µg/mL (≈ 11.4 µM). Besides, the figures for the MIC in data set [8] and in [9] were 11 µg/mL (≈ 17.9 µM) and 14 µg/mL (≈ 22.8 µM), respectively.
Turning to `CCCCCCCCCCCCCCCCCCCCC(=O)NC(C)(CCC(=O)O)CCC(=O)O`, the EC10 in data set [1] was 7.8 µg/mL. The MIC is 2.2 µg/mL (≈ 4.42 µM) in data set [2]; 3.6 µg/mL (≈ 7.23 µM) in [3]; 3.6 µg/mL (≈ 7.23 µM) in [4]; 3.6 µg/mL (≈ 7.23 µM) in [5]; 2.2 µg/mL (≈ 4.42 µM) in data set [6]; 3.6 µg/mL (≈ 7.23 µM) in [7]. Besides, the values for the MIC in data set [8] and in data set [9] were 3.6 µg/mL (≈ 7.23 µM) and 5.3 µg/mL (≈ 10.6 µM), respectively. Besides, in data set [10], the CMC stood at 9 µg/mL.
Regarding `CCCCCCCCCCCCCCCCCCCCCCC(=O)NC(C)(CCC(=O)O)CCC(=O)O`, the EC10 in [1] was 7.8 µg/mL. Further, the MIC in data set [2] stood at 2.2 µg/mL (≈ 4.18 µM); in data set [3] it was 3.6 µg/mL (≈ 6.85 µM); in [4] it was 3.6 µg/mL (≈ 6.85 µM); in data set [5] it was 3.6 µg/mL (≈ 6.85 µM); in data set [6] it was 1.7 µg/mL (≈ 3.23 µM); in data set [7], 3.6 µg/mL (≈ 6.85 µM). Further, the MIC in data set [8] and in data set [9] was 3.6 µg/mL (≈ 6.85 µM) in each case. The CMC in data set [10] stood at 9 µg/mL.
For `CCCCCCCCCCCCCCCCCCCOC(=O)NC(C)(CCC(=O)O)CCC(=O)O`, the EC10 in data set [1] amounted to 16 µg/mL. For the same compound, the MIC in data set [2] was 2.2 µg/mL (≈ 4.4 µM); in [3] it was 1.7 µg/mL (≈ 3.4 µM); in [4] it was 2.2 µg/mL (≈ 4.4 µM); in data set [5] it was 2.2 µg/mL (≈ 4.4 µM); in [6], 2.2 µg/mL (≈ 4.4 µM); in data set [7], 2.2 µg/mL (≈ 4.4 µM). In addition, the MIC in data set [8] stood at 2.2 µg/mL (≈ 4.4 µM). This compound also registered a CMC in [10] of 9 µg/mL.
With `CCCCCCCCCCCCCCCCCCCCCOC(=O)NC(C)(CCC(=O)O)CCC(=O)O`, the EC10 in data set [1] was 16 µg/mL. Besides, the MIC in data set [2] came out at 3.4 µg/mL (≈ 6.44 µM); in [3], 3.4 µg/mL (≈ 6.44 µM); in [4], 2.2 µg/mL (≈ 4.17 µM); in [5], 4.5 µg/mL (≈ 8.53 µM); in data set [6] it was 2.2 µg/mL (≈ 4.17 µM); in data set [7] it was 3.4 µg/mL (≈ 6.44 µM). Besides, the MIC in [8] worked out at 4.5 µg/mL (≈ 8.53 µM). The same compound returned a CMC in [10] of 9 µg/mL.
As for `CCCCCCCCCC(=O)O` [DECANOIC ACID], the MIC in data set [11] was above 250 µg/mL; in data set [12], 250 µg/mL (≈ 1450 µM).
In the case of `CCCCCCCCCCCC(=O)O` [DODECANOATE], the MIC was above 250 µg/mL in [11] and 250 µg/mL (≈ 1250 µM) in data set [12].
The like results for `CCCCCCCCCCCCCC(=O)O` [MYRISTIC ACID] were, in that order, 250 µg/mL (≈ 1090 µM) and 250 µg/mL (≈ 1090 µM).
Consider `CCCCCCCCCCCCCCCC(=O)O` [PALMITIC ACID], for which the MIC in data set [11] was 250 µg/mL (≈ 975 µM); in data set [12], above 250 µg/mL.
As for `CCCCCCCCCCCCCCCCCC(=O)O` [STEARIC ACID], the MIC in data set [12] was above 250 µg/mL.
As to `CN[C@H](CC(C)C)C(=O)N[C@H]1C(=O)N[C@@H](CC(N)=O)C(=O)N[C@H]2C(=O)N[C@H]3C(=O)N[C@H](C(=O)N[C@H](C(=O)O)c4cc(O)cc(O)c4-c4cc3ccc4O)[C@H](O)c3ccc(c(Cl)c3)Oc3cc2cc(c3O[C@@H]2O[C@H](CO)[C@@H](O)[C@H](O)[C@H]2O[C@H]2C[C@](C)(N)[C@H](O)[C@H](C)O2)Oc2ccc(cc2Cl)[C@H]1O` [VANCOMYCIN], the MIC in data set [2] stood at 0.25 µg/mL (≈ 0.173 µM); in [4] it was 0.75 µg/mL (≈ 0.518 µM); in [5], 0.38 µg/mL (≈ 0.262 µM); in data set [6], 0.25 µg/mL (≈ 0.173 µM); in data set [7] it was 0.38 µg/mL (≈ 0.262 µM); in [9] it was 0.25 µg/mL (≈ 0.173 µM).
